Results from ChEMBL document CHEMBL3112579, “Inhibition of 5-oxo-6,8,11,14-eicosatetraenoic acid-induced activation of neutrophils and eosinophils by novel indole OXE receptor antagonists” (J Med Chem, 2014).
Activity calls are given as the source filed them. The calls are words filed in the database; no cut-off is given here.

Tests used:
[1] = molecular target: T1, Oxoeicosanoid receptor 1 (Homo sapiens, UniProt Q8TDS5); assay: Antagonist activity at OXE receptor (unknown origin) expressed in indo-1 loaded neutrophils assessed as inhibition of 5-oxo-ETE-induced calcium mobilization incubated for 2 mins prior to 5-oxo-ETE induction by spectrofluorometric analysis; assay type: functional
[2] = molecular target: T1, Oxoeicosanoid receptor 1; assay: Antagonist activity at OXE receptor in human neutrophils assessed as inhibition of 5-oxo-ETE-induced calcium mobilization by spectrofluorometric analysis; assay type: functional
How it was run: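 Indo-1 AM-loaded human neutrophils (dextran, Ficoll, hypotonic lysis) in PBS with Ca++ 1.8 mM and Mg++ 1 mM, stirred at 37 °C, ex 331/em 410 nm. Vehicle (DMSO) or antagonist at varied concentrations, then 5-oxo-ETE (final 10 nM) 2 min later, then digitonin (0.1%) 1 min later for maximal signal. IC50s are means ± SE of per-experiment IC50 values.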

[3] = system: Liver; assay: Drug metabolism in Sprague-Dawley rat liver homogenates assessed as retention time of unmetabolized compound at 20 uM by reversed-phase HPLC analysis; assay type: ADME, tissue-based; conditions: tissue homogenate
How it was run: (§1)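 Male Sprague-Dawley rat liver homogenized in 0.25 M sucrose and spun at 600 × g for 10 min. Supernatant (0.8 ml) combined with phosphate buffer pH 7.4 (final 50 mM) and NADPH (final 1 mM). Compound (20 μM) incubated 60 min at 37 °C, stopped with ice-cold MeOH. Products analysed by reversed-phase HPLC with UV detection.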

[4] = system: Rattus norvegicus; assay: Drug metabolism in […] in presence of NADPH; assay type: ADME
[5] = Drug metabolism in Sprague-Dawley rat liver homogenates at 20 uM after 60 mins by reversed-phase HPLC analysis in presence of NADPH; assay type: ADME, tissue-based; conditions: read-out: Drug metabolism; how it was run: as §1
[6] = system: Liver; assay: Drug metabolism in Sprague-Dawley rat liver homogenates assessed as metabolite retention time at 20 uM by reversed-phase HPLC analysis; assay type: ADME, tissue-based; conditions: tissue homogenate; how it was run: as §1
[7] = system: Liver; assay: Drug metabolism in Sprague-Dawley rat liver homogenates in presence of ATP, CoA, L-carnitine, NAD+; assay type: ADME, tissue-based; conditions: tissue homogenate
[8] = molecular target: T1, Oxoeicosanoid receptor 1; assay: Antagonist activity at OXE receptor (unknown origin) expressed in anti-CD49d-labeled neutrophils assessed as inhibition of 5-oxo-ETE-induced F-actin polymerization preincubated for 5 mins followed by 5-oxo-ETE induction measured after 20 secs by flow cytometric analysis
How it was run: (§2)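 Unfractionated human leukocytes (dextran sedimentation, hypotonic lysis) stained 30 min on ice with APC-anti-CD49d, 5.5×10^6 cells/ml in PBS with Ca++/Mg++. Preincubated 5 min at 37 °C with vehicle or inhibitor, then 5-oxo-ETE (final 10 nM) for 20 s. Fixed in formaldehyde (final 8.5%), permeabilized with lysophosphatidylcholine, NBD-phalloidin (final 0.3 μM) overnight at 4 °C, flow cytometry. Eosinophils gated as high side scatter/high CD49d, neutrophils as high side scatter/low CD49d.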

[9] = organism: Homo sapiens; assay: Antagonist activity at interleukin-8 receptor (unknown origin) expressed in indo-1 loaded neutrophils assessed as inhibition of IL-8-induced calcium mobilization by spectrofluorometric analysis
How it was run: (§3)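 Human blood neutrophils (dextran sedimentation, Ficoll, hypotonic lysis) loaded with indo-1 AM. Ca++ 1.8 mM and Mg++ 1 mM added to the cuvette. Read at 37 °C with stirring, ex 331/em 410 nm. Vehicle or antagonist (10 μM) added, 5-oxo-ETE (10 nM) 2 min later, second agonist (LTB4, PAF, fMLP or IL-8) after a further 2 min, digitonin (0.1%) 1 min later for maximal fluorescence. Two independent experiments.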

[10] = molecular target: T2, fMet-Leu-Phe receptor (Homo sapiens) (UniProt P21462); assay: Antagonist activity at FPR1 receptor (unknown origin) expressed in indo-1 loaded neutrophils assessed as inhibition of fMLP-induced calcium mobilization at 10 uM by spectrofluorometric analysis; assay type: functional; how it was run: as §3
T2 sequence (whole entry): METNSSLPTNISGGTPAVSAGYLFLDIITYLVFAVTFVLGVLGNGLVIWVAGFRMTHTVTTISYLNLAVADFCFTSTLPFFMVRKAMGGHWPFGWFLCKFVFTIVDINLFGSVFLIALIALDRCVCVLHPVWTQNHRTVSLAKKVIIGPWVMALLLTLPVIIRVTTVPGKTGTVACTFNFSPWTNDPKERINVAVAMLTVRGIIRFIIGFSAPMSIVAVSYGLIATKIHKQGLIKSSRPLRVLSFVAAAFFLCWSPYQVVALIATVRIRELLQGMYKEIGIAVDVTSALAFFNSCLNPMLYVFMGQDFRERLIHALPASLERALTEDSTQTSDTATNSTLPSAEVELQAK

[11] = molecular target: Platelet-activating factor receptor (Homo sapiens) (UniProt P25105); assay: Antagonist activity at PAF receptor (unknown origin) expressed in indo-1 loaded neutrophils assessed as inhibition of PAF-induced calcium mobilization at 10 uM by spectrofluorometric analysis; assay type: functional; how it was run: as §3
[12] = molecular target: Leukotriene B4 receptor 1 (Homo sapiens) (UniProt Q15722); assay: Antagonist activity at LTB4 receptor (unknown origin) expressed in indo-1 loaded neutrophils assessed as inhibition of LTB4-induced calcium mobilization at 10 uM by spectrofluorometric analysis; assay type: functional; how it was run: as §3
[13] = molecular target: T1, Oxoeicosanoid receptor 1; assay: Potency index, ratio of compound activity to Gue1654 activity for antagonism of OXE receptor (unknown origin) expressed in anti-CD49d-labeled neutrophils assessed as inhibition of 5-oxo-ETE-induced F-actin polymerization
[14] = molecular target: T1, Oxoeicosanoid receptor 1; assay: Potency index, ratio of compound activity to Gue1654 activity for antagonism of OXE receptor (unknown origin) expressed in anti-CD49d-labeled eosinophils assessed as inhibition of 5-oxo-ETE-induced F-actin polymerization
[15] = molecular target: T1, Oxoeicosanoid receptor 1; assay: Antagonist activity at OXE receptor (unknown origin) expressed in anti-CD49d-labeled eosinophils assessed as inhibition of 5-oxo-ETE-induced F-actin polymerization preincubated for 5 mins followed by 5-oxo-ETE induction measured after 20 secs by flow cytometric analysis
How it was run: as §2, with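 “s.” for “s. Fixed in formaldehyde (final 8.5%), permeabilized with lysophosphatidylcholine, NBD-phalloidin (final 0.3 μM) overnight at 4 °C, flow cytometry.”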

T1 sequence (Q8TDS5 whole entry): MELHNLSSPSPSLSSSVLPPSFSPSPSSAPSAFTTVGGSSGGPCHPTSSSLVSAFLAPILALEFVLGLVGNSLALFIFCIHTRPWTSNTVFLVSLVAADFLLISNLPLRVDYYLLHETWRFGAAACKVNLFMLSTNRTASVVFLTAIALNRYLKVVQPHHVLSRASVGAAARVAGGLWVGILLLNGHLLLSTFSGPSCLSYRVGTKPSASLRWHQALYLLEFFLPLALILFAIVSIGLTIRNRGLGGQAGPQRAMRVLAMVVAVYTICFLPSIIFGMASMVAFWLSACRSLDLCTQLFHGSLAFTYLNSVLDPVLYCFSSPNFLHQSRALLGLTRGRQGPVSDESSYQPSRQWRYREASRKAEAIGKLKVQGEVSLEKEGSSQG
Chain of Leukotriene B4 receptor 1 (Homo sapiens) (Q15722 whole entry): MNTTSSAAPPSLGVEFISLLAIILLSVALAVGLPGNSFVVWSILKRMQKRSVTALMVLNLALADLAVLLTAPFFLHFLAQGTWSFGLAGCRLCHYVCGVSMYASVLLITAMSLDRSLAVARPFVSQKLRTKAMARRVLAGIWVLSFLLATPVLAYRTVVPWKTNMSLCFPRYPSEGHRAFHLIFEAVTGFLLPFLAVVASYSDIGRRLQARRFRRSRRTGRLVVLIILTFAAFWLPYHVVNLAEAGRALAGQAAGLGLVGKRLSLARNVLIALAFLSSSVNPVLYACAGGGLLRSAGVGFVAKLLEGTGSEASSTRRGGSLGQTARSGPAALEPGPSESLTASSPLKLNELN
Chain of Platelet-activating factor receptor (Homo sapiens) (P25105 whole entry): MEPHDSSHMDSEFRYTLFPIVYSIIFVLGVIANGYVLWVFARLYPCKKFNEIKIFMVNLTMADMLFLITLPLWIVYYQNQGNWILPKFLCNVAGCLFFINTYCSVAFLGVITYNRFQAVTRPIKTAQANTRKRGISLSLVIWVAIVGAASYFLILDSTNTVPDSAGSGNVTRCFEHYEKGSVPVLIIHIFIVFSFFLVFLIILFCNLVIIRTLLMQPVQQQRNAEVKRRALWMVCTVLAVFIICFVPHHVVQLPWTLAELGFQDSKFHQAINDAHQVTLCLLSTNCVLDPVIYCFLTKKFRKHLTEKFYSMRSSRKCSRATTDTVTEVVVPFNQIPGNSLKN

Question: Which IC50 [1] does the source give for `CCCCCc1cc2ccccc2n1C(=O)CCCC(=O)O` here?
Answer: 2.15 µM

Question: What does the source list for `CCCCCCc1[nH]c2ccccc2c1C(=O)CCCC(=O)O`?
Answer: IC50 [1]: 9.75 µM; inhibition [1]: 50%

Question: Which IC50 [1] does the source give for `CCCC/C=C/c1cc2ccccc2n1C(=O)CCCC(=O)O` here?
Answer: 4.03 µM

Question: For `CCCCCCc1nc2ccccc2cc1C(=O)CCCC(=O)O`, which IC50 [1] is on record?
Answer: > 30 µM

Question: Which IC50 [2] does the source give for `CCCCC/C=C\C[C@H](O)/C=C/C=C/C=C/C(=O)CCCC(=O)O` here?
Answer: 2.5 µM

Question: Which inhibition [1] does the source give for `CCCCCCc1ccc2c(ccn2C(=O)CCCC(=O)O)c1` here?
Answer: Active

Question: Which Retention_time [3] does the source give for `CCCCCCc1cc2ccc(Cl)cc2n1C(=O)CC(C)CC(=O)O` (racemic) here?
Answer: 30.2 min

Question: What about the Drug metabolism [4] of the same molecule?
Answer: Active

Question: And the metabolised at 1 h, 20 µM [5]?
Answer: 12%

Question: And the Retention_time [6]?
Answer: 18.2 min

Question: And the Drug metabolism [7]?
Answer: Not Active

Question: And the inhibition [8]?
Answer: Active

Question: What about the inhibition [9] of the same molecule?
Answer: inactive

Question: What about the inhibition [10] of the same molecule?
Answer: inactive

Question: What about the inhibition [11] of the same molecule?
Answer: inactive

Question: And the inhibition [12]?
Answer: inactive

Question: Which IC50 [1] does the source give for `CCCCCCc1c(C(=O)CC(C)CC(=O)O)c2ccccc2n1C` (centres undefined) here?
Answer: 0.314 µM

Question: With `O=C(O)CCCC(=O)n1ccc2ccccc21` as the molecule, how does the IC50 [1] read?
Answer: > 30 µM

Question: For `CCCCCCCCC/C=C\c1cc2ccccc2n1C(=O)CCCC(=O)O`, which IC50 [1] is on record?
Answer: 0.55 µM

Question: Which IC50 [1] does the source give for `CCCCCCc1cc2ccc(OC)cc2n1C(=O)CC(C)CC(=O)O` (centres undefined) here?
Answer: 0.323 µM

Question: Which IC50 [1] does the source give for `CCCCCCc1cc2ccccc2n1C(=O)CCC(=O)O` here?
Answer: > 30 µM

Question: With `CCCCCCc1cc2ccccc2n1C(=O)CCCC(=O)O` as the molecule, how does the IC50 [1] read?
Answer: 1.13 µM

Question: Which inhibition [1] does the source give for `CCCCCCc1cn(C(=O)CCCC(=O)O)c2ccccc12` here?
Answer: Active

Question: Which IC50 [1] does the source give for `CCCCCCCCCCCc1cc2ccccc2n1C(=O)CCCC(=O)O` here?
Answer: 0.7 µM

Question: Which IC50 [1] does the source give for `CCCCCCCc1cc2ccccc2n1C(=O)CCCC(=O)O` here?
Answer: 0.75 µM

Question: Which inhibition [1] does the source give for `CCCCCCc1ccc2ccn(C(=O)CCCC(=O)O)c2c1` here?
Answer: Active

Question: With `CCCCC/C=C\C[C@H](O)/C=C/C=C\C=C\C(=O)CCCC(=O)O` as the molecule, how does the IC50 [2] read?
Answer: 0.5 µM

Question: For `CCCCc1cc2ccccc2n1C(=O)CCCC(=O)O`, which IC50 [1] is on record?
Answer: 13.7 µM

Question: For `CCCCCCCCc1cc2ccccc2n1C(=O)CCCC(=O)O`, which IC50 [1] is on record?
Answer: 0.57 µM

Question: With `CCCCCCc1c(C(=O)CC(C)CC(=O)O)c2ccc(Cl)cc2n1C` (centres undefined) as the molecule, how does the IC50 [1] read?
Answer: 0.081 µM

Question: Which IC50 [1] does the source give for `CCCCCCc1cc2cc(Cl)ccc2n1C(=O)CC(C)CC(=O)O` (centres undefined) here?
Answer: 0.141 µM

Question: With `CCCCCCc1c(C(=O)CCCC(=O)O)c2cc(Cl)ccc2n1C` as the molecule, how does the IC50 [1] read?
Answer: 0.566 µM

Question: Which inhibition [1] does the source give for `CCCCCCn1cc(C(=O)CCCC(=O)O)c2ccccc21` here?
Answer: Active

Question: Which IC50 [1] does the source give for `CCCCCCc1c(C)c2ccccc2n1C(=O)CC(C)CC(=O)O` (centres undefined) here?
Answer: 0.136 µM

Question: For `CCCCCCc1cc2ccccc2n1C(=O)CC1(CC(=O)O)CC1`, which IC50 [1] is on record?
Answer: 1.63 µM

Question: Which IC50 [1] does the source give for `CCCCCCc1cc2ccc(Br)cc2n1C(=O)CC(C)CC(=O)O` (centres undefined) here?
Answer: 0.03 µM

Question: Which IC50 [1] does the source give for `CCCCCCc1cc2cc(Br)ccc2n1C(=O)CC(C)CC(=O)O` (centres undefined) here?
Answer: 0.638 µM

Question: With `CCCCCCc1c(C(=O)CCCC(=O)O)c2ccccc2n1C` as the molecule, how does the IC50 [1] read?
Answer: 6.06 µM

Question: Which IC50 [1] does the source give for `CCCCCCc1c(C(=O)CC(C)CC(=O)O)c2cc(Br)ccc2n1C` (centres undefined) here?
Answer: 0.026 µM

Question: Which results are given for `CCCCCCc1c(C(=O)CC(C)CC(=O)O)c2cc(Cl)ccc2n1C` (racemic)?
Answer: Drug metabolism [4]: Active; metabolised at 1 h, 20 µM [5]: 2%; Retention_time [6]: 14.1 min; Drug metabolism [7]: Not Active; Ratio [13]: 10; Ratio [14]: 10; inhibition [8]: Active; IC50 [15]: 0.033 µM; inhibition [9]: inactive; inhibition [10]: inactive; inhibition [11]: inactive; inhibition [12]: inactive

Question: Which inhibition [1] does the source give for `CCCCCCc1cccc2ccn(C(=O)CCCC(=O)O)c12` here?
Answer: Active

Question: With `CCCCCCc1cc2ccccc2n1C(=O)CC(C)(C)CC(=O)O` as the molecule, how does the IC50 [1] read?
Answer: 11 µM
